What was measured:
Liver microsome = assay: Drug metabolism in Sprague-Dawley rat liver microsomes assessed as retention time at 10 uM by LC-UV-MS method in presence of UDPGA; assay type: ADME
[1] = Drug metabolism in cynomolgus monkey liver microsomes assessed as N-glucuronide-triclocarban formation incubated for 5 mins prior to UDPGA addition measured after 5 to 30 mins by LC-UV analysis; assay type: ADME, Macaca fascicularis
Summary of the method: (§1)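 Microsomes or UGT Supersomes (5 µg protein) were held 15 min on ice with alamethicin in 100 mM potassium phosphate pH 7.4. TCC was added at 10 µM (2% DMSO) with 10 mM MgCl2 and 10 mM saccharolactone, pre-warmed 5 min at 37 °C, then started with UDPGA. Samples at 5, 10, 15 and 30 min were quenched in ACN. Product was read by LC-UV at 265 nm; rate came from regression over time, three incubations.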

[2] = biological target: T1, UDP-glucuronosyltransferase 1A3 (Homo sapiens, UniProt P35503); assay: Drug metabolism assessed as human UGT1A3-mediated N-glucuronide-triclocarban formation expressed in baculovirus infected insect sf9 cells incubated for 5 mins prior to UDPGA addition measured after 5 to 30 mins by LC-UV analysis; assay type: ADME; summary of the method: as §1
T1 sequence (P35503 whole entry): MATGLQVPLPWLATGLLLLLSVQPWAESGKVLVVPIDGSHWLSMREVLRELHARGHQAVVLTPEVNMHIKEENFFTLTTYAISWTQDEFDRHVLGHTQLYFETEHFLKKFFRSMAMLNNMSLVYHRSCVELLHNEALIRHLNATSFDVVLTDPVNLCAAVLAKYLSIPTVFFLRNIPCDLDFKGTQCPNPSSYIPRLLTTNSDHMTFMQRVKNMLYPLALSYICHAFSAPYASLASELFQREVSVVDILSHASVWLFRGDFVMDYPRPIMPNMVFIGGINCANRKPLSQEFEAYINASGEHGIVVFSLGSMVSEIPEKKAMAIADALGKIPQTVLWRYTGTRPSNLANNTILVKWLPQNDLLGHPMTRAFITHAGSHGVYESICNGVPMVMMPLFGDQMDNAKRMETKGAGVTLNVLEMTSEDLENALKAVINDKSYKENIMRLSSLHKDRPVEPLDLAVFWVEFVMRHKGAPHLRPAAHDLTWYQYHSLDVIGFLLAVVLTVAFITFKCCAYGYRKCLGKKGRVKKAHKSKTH

[3] = biological target: T2, UDP-glucuronosyltransferase 1A9 (Homo sapiens, UniProt O60656); assay: Drug metabolism assessed as human UGT1A9-mediated N-glucuronide-triclocarban formation expressed in baculovirus infected insect sf9 cells incubated for 5 mins prior to UDPGA addition measured after 30 mins by LC-ESI-MS analysis; assay type: ADME; conditions: sf9, 0.5 h
T2 sequence (O60656 whole entry): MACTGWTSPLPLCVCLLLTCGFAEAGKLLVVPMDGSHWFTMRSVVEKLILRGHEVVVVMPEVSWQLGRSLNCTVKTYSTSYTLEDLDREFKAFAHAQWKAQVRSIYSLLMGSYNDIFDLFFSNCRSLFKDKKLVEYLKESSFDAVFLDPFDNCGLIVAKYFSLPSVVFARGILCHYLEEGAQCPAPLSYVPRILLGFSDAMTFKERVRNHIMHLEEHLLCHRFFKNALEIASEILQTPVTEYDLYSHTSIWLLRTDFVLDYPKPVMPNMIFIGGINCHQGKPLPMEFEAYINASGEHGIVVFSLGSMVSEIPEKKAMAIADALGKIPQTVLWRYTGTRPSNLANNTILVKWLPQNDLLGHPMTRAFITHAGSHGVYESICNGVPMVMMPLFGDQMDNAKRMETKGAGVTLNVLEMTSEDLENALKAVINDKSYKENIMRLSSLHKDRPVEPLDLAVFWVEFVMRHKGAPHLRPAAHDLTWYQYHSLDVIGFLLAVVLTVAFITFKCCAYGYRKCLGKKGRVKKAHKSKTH
Summary of the method: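 TCC was incubated at 10 µM (2% DMSO) in 100 mM phosphate pH 7.4 with alamethicin-treated microsomes or Supersomes, 10 mM MgCl2 and 10 mM saccharolactone. After 5 min pre-incubation at 37 °C, UDPGA was added to start the reaction. Protein was raised up to 2 mg/mL. Samples were quenched in ACN with 1 µM DCC internal standard, centrifuged, and N-glucuronides detected by LC-ESI-MS/MS in SRM mode.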

[4] = biological target: T3, UDP-glucuronosyltransferase 1A7 (Homo sapiens, UniProt Q9HAW7); assay: Drug metabolism assessed as human UGT1A7-mediated N'-glucuronide-triclocarban formation expressed in baculovirus infected insect sf9 cells incubated for 5 mins prior to UDPGA addition measured after 5 to 30 mins by LC-UV analysis; assay type: ADME; summary of the method: as §1
T3 sequence (Q9HAW7 whole entry): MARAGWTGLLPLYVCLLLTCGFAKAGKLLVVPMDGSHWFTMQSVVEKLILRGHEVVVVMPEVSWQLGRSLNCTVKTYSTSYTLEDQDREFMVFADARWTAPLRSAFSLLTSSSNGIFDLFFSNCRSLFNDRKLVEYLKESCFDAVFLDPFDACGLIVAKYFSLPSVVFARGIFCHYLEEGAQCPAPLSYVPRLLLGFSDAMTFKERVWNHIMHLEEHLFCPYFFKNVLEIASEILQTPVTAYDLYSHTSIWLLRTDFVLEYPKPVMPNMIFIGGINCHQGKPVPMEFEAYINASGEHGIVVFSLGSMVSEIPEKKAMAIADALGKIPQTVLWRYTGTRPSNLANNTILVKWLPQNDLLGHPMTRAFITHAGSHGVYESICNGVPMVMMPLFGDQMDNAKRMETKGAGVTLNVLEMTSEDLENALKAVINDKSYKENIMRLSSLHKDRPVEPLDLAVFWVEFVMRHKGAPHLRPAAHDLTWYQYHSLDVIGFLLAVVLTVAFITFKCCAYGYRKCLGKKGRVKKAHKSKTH

[5] = biological target: T2, UDP-glucuronosyltransferase 1A9; assay: Drug metabolism assessed as human UGT1A9-mediated N'-glucuronide-triclocarban formation expressed in baculovirus infected insect sf9 cells incubated for 5 mins prior to UDPGA addition measured after 5 to 30 mins by LC-UV analysis; assay type: ADME; summary of the method: as §1

| Compound | Retention_time (Liver microsome) [min] | Drug metabolism [1] | Drug metabolism [2] | Drug metabolism [3] | Drug metabolism [4] | Drug metabolism [5] |
| --- | --- | --- | --- | --- | --- | --- |
| O=C(Nc1ccc(Cl)c(O)c1)Nc1ccc(Cl)c(Cl)c1 | 2.26 |  |  |  |  |  |
| O=C(Nc1ccc(Cl)cc1)Nc1ccc(Cl)c(Cl)c1 [TRICLOCARBAN] |  | metabolite_not_detected | metabolite_not_detected | metabolite_detected | metabolite_not_detected | metabolite_not_detected |

Source: ChEMBL document CHEMBL3525967, “In vitro glucuronidation of the antibacterial triclocarban and its oxidative metabolites” (Drug Metab Dispos, 2012)
